In series [1] the target is Calcium/calmodulin-dependent protein kinase type 1D (Homo sapiens, UniProt Q8IU85). The experiment in a line: Inhibition of CAMK1d in human HeLa cells lysate pre incubated for 15 mins followed by ADP acyl phosphate probe addition and measured after 10 mins by LC-MS/MS analysis. The format is subcellular. The procedure, abridged: (§1)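 KiNativ-type profiling in HeLa lysate (5 mg/mL total protein). Lysate preincubated 15 min with inhibitor at 50, 10, 2, 0.8 or 0 μM, then ATP or ADP acylphosphate probe added (5 μM final) for 10 min. Reaction stopped with urea and analysed by targeted MS, using up to four fragment ions per kinase peptide-probe conjugate. % inhibition calculated against untreated lysate. Duplicate reactions.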
Sequence of Calcium/calmodulin-dependent protein kinase type 1D (Q8IU85 whole entry, the tested form may be a part): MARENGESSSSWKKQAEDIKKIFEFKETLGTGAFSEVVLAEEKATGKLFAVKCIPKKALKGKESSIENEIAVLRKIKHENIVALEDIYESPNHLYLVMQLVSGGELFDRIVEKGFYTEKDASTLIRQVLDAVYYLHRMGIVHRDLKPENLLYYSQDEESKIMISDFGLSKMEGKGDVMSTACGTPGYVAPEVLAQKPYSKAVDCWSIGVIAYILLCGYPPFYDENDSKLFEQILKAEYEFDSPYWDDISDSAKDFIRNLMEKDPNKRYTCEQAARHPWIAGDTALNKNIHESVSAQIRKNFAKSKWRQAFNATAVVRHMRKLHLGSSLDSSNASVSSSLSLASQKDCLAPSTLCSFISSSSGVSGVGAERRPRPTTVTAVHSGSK

The target in series [2] is Serine/threonine-protein kinase ATR (Homo sapiens, UniProt Q13535). The experiment in a line: Inhibition of ATR in human HeLa cells lysate pre incubated for 15 mins followed by ATP acyl phosphate probe addition and measured after 10 mins by LC-MS/MS analysis. The format is subcellular. A digest of the protocol: as §1
In series [3] the target is Hepatocyte growth factor receptor (Homo sapiens, UniProt P08581). The experiment in a line: Inhibition of MET in human HeLa cells lysate pre incubated for 15 mins followed by ATP acyl phosphate probe addition and measured after 10 mins by LC-MS/MS analysis. The format is subcellular.
Sequence of Hepatocyte growth factor receptor (P08581 whole entry): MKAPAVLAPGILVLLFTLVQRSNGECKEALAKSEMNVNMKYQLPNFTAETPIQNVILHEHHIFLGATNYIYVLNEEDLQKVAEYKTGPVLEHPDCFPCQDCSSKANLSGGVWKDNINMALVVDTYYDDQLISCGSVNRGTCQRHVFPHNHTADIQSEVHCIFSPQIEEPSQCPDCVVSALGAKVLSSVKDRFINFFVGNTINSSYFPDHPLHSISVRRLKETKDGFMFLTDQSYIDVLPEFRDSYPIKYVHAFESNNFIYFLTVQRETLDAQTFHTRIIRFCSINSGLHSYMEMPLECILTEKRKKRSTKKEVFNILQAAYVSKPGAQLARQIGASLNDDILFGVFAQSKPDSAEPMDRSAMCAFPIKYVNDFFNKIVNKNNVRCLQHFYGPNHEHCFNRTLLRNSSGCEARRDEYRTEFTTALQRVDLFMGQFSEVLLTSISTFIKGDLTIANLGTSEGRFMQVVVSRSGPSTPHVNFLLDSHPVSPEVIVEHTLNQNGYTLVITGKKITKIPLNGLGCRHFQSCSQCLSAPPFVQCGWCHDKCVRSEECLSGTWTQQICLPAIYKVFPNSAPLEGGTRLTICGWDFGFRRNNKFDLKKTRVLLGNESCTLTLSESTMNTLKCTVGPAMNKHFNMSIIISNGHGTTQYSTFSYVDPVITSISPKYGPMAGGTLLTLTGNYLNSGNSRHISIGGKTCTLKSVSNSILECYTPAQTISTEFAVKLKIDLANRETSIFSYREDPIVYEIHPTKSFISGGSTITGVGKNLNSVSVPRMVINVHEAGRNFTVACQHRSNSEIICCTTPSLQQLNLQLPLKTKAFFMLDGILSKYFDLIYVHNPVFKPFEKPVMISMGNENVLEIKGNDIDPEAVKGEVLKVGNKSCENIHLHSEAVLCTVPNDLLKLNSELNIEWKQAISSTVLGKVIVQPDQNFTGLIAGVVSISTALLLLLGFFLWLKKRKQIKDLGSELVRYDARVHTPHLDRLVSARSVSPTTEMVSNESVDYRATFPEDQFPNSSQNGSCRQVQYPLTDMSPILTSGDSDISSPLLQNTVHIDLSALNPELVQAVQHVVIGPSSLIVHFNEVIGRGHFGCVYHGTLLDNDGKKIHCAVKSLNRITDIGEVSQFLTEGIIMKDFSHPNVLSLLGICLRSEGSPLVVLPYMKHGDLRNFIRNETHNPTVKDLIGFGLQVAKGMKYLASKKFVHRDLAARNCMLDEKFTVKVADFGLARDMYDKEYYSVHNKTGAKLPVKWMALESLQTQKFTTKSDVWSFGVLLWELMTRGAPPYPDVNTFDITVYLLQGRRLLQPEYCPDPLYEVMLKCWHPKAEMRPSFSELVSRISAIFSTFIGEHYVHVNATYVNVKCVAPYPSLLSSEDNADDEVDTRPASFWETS
Series [4] can be described thus: Inhibition of SRPK1/2 in human HeLa cells lysate at 2 uM pre incubated for 15 mins followed by ADP acyl phosphate probe addition and measured after 10 mins by LC-MS/MS analysis relative to control. The settings on record: 25 min, condition cancer.
For series [5], the target named is Cyclin-dependent kinase 2 (Homo sapiens, UniProt P24941). The experiment in a line: Inhibition of CDK2 K2 site in human HeLa cells lysate at 2 uM pre incubated for 15 mins followed by ADP acyl phosphate probe addition and measured after 10 mins by LC-MS/MS analysis relative to control. The format is subcellular. The note with it: time 25.0 min. A digest of the protocol: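 KiNativ profiling in HeLa lysate (5 mg/mL total protein). Lysate incubated 15 min with inhibitor at 50, 10, 2, 0.8 or 0 μM. ATP or ADP acylphosphate probe then added (5 μM final) and reacted 10 min. Reaction stopped with urea and analysed by targeted MS, using up to four fragment ions per kinase peptide-probe conjugate. % inhibition taken against untreated lysate. Run in duplicate.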

For series [6], the target named is Serine/threonine-protein kinase PLK1 (Homo sapiens, UniProt P53350). The experiment in a line: Inhibition of PLK1 K1 site in human HeLa cells lysate pre incubated for 15 mins followed by ATP acyl phosphate probe addition and measured after 10 mins by LC-MS/MS analysis. The format is subcellular.
The target of series [7] is Cyclin-dependent kinase 16 (Homo sapiens, UniProt Q00536). The experiment in a line: Inhibition of PCTAIRE1 in human HeLa cells lysate at 2 uM pre incubated for 15 mins followed by ADP acyl phosphate probe addition and measured after 10 mins by LC-MS/MS analysis relative to control. The format is subcellular. The settings on record: time 25.0 min.
Series [8] deals with Mitogen-activated protein kinase 3 (Homo sapiens, UniProt P27361). Description: Inhibition of ERK1 in human HeLa cells lysate pre incubated for 15 mins followed by ATP acyl phosphate probe addition and measured after 10 mins by LC-MS/MS analysis. The format is subcellular.
Sequence of Mitogen-activated protein kinase 3 (P27361 whole entry): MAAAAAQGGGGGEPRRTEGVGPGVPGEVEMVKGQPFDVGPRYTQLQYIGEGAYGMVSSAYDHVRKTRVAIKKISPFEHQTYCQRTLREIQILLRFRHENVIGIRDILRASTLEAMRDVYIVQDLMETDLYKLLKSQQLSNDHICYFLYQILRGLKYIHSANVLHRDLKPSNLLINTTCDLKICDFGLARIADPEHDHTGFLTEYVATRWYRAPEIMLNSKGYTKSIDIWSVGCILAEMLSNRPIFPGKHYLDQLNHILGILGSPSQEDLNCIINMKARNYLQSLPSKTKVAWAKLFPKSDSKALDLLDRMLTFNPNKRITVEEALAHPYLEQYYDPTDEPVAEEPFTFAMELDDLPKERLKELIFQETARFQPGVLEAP
Series [9] deals with DNA-dependent protein kinase catalytic subunit (Homo sapiens, UniProt P78527). The experiment in a line: Inhibition of PRKDC in human HeLa cells lysate pre incubated for 15 mins followed by ADP acyl phosphate probe addition and measured after 10 mins by LC-MS/MS analysis. The format is subcellular.
In series [10] the target is Microtubule-associated serine/threonine-protein kinase 3 (Homo sapiens, UniProt O60307). Description: Inhibition of MAST3 in human HeLa cells lysate at 2 uM pre incubated for 15 mins followed by ATP acyl phosphate probe addition and measured after 10 mins by LC-MS/MS analysis relative to control. The format is subcellular. The settings on record: time 25.0 min.
Series [11] can be described thus: Toxicity in C57Bl/6 mouse assessed as effect on alanine aminotransferase level at 50 mg/kg, ip for 14 days (reference value: 35 U/L). The note with it: in vivo, 336 h, time 14 day. The format is organism-based.
Series [12] concerns the target Eukaryotic translation initiation factor 2-alpha kinase 3 (Homo sapiens, UniProt Q9NZJ5). Description: Inhibition of PEK in human HeLa cells lysate pre incubated for 15 mins followed by ATP acyl phosphate probe addition and measured after 10 mins by LC-MS/MS analysis. The format is subcellular.
Series [13] addresses T1, Phosphatidylinositol 5-phosphate 4-kinase type-2 alpha (Homo sapiens, UniProt P48426).
T1 sequence (P48426 whole entry): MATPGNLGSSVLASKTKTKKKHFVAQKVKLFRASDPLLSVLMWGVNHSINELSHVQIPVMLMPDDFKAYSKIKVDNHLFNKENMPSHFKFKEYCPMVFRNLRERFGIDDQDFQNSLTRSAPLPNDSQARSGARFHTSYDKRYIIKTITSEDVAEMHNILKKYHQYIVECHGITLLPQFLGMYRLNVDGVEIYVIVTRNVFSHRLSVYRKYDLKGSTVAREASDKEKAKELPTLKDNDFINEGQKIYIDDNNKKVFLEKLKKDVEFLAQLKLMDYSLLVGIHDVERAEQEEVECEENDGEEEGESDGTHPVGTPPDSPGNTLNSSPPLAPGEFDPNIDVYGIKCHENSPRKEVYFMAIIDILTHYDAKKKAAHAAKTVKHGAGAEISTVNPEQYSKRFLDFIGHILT
Description: Inhibition of PIP5K2A in human HeLa cells lysate pre incubated for 15 mins followed by ADP acyl phosphate probe addition and measured after 10 mins by LC-MS/MS analysis. The format is subcellular.

In series [14] the target is Calcium/calmodulin-dependent protein kinase type II subunit gamma (Homo sapiens, UniProt Q13555). The experiment in a line: Inhibition of CAMK2g in human HeLa cells lysate at 50 uM pre incubated for 15 mins followed by ATP acyl phosphate probe addition and measured after 10 mins by LC-MS/MS analysis relative to control. The format is subcellular. The note with it: time 25.0 min. A digest of the protocol: as §1
Sequence of Calcium/calmodulin-dependent protein kinase type II subunit gamma (Q13555 whole entry): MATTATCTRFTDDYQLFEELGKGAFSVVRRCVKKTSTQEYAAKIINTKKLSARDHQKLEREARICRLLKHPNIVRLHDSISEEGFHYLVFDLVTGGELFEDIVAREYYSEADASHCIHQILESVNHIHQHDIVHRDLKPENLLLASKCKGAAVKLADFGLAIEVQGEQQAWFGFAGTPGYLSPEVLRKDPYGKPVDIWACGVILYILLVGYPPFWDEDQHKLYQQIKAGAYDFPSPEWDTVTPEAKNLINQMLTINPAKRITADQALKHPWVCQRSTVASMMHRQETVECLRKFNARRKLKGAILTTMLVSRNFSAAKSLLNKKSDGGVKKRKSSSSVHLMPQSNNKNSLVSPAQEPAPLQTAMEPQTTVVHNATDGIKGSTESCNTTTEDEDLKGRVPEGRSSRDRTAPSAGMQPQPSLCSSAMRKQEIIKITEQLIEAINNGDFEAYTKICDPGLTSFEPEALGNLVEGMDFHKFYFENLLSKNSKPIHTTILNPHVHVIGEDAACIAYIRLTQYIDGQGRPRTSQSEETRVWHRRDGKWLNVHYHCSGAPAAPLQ

For series [15], the target named is Glycogen synthase kinase-3 beta (Homo sapiens, UniProt P49841). The experiment in a line: Inhibition of GSK3B isoform 2 in human HeLa cells lysate at 50 uM pre incubated for 15 mins followed by ATP acyl phosphate probe addition and measured after 10 mins by LC-MS/MS analysis relative to control. The format is subcellular. The settings on record: time 25.0 min.
Sequence of Glycogen synthase kinase-3 beta (P49841 whole entry, looked up, canonical isoform): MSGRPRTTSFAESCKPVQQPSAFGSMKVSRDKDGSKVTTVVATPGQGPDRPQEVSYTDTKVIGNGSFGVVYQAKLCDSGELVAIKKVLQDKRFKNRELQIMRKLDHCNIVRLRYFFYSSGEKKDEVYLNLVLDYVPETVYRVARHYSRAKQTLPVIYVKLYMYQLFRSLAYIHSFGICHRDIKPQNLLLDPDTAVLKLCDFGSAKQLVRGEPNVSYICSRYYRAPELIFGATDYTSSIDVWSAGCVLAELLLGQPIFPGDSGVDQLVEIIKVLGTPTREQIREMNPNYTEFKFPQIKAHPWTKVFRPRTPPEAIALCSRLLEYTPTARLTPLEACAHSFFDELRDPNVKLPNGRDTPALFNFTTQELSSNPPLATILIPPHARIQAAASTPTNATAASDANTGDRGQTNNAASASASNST

The target in series [16] is Mixed lineage kinase domain-like protein (Homo sapiens, UniProt Q8NB16). The experiment in a line: Inhibition of MLKL in human HeLa cells lysate pre incubated for 15 mins followed by ADP acyl phosphate probe addition and measured after 10 mins by LC-MS/MS analysis. The format is subcellular.
Series [17] deals with STE20-like serine/threonine-protein kinase (Homo sapiens, UniProt Q9H2G2). The experiment in a line: Inhibition of SLK in human HeLa cells lysate pre incubated for 15 mins followed by ADP acyl phosphate probe addition and measured after 10 mins by LC-MS/MS analysis. The format is subcellular.
Series [18] concerns the target Ribosomal protein S6 kinase beta-2 (Homo sapiens, UniProt Q9UBS0). Description: Inhibition of P70S6KB in human HeLa cells lysate at 50 uM pre incubated for 15 mins followed by ATP acyl phosphate probe addition and measured after 10 mins by LC-MS/MS analysis relative to control. The format is subcellular. The note with it: time 25.0 min.

Sequence of Eukaryotic translation initiation factor 2-alpha kinase 3 (Q9NZJ5 whole entry): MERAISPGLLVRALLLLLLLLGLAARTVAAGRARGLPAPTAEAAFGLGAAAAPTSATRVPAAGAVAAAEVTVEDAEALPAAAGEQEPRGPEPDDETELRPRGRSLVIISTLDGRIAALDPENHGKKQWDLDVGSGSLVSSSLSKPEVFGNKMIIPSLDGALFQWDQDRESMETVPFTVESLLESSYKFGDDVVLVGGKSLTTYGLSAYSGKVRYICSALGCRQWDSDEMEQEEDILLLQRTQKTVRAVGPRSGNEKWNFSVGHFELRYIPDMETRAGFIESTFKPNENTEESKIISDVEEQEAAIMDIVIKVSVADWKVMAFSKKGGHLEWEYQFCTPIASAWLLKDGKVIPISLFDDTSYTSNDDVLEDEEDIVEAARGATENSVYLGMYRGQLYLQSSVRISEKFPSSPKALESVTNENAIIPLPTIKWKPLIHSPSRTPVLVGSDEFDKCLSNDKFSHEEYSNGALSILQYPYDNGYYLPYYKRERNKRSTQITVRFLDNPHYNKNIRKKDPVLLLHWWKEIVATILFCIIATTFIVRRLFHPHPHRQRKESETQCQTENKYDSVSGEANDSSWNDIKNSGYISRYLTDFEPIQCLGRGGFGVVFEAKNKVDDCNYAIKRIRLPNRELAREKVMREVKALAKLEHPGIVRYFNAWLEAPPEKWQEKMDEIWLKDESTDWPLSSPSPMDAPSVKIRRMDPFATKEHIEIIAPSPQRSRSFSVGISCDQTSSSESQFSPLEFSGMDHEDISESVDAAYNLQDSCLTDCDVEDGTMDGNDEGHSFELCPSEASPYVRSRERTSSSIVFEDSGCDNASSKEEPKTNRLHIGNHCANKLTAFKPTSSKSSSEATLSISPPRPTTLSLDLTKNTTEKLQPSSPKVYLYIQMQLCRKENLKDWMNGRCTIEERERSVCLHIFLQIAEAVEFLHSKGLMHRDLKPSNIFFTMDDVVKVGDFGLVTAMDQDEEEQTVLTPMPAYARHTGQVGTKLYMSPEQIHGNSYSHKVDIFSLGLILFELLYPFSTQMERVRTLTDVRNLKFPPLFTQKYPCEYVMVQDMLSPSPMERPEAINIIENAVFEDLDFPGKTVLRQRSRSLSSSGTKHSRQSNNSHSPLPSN
Sequence of Ribosomal protein S6 kinase beta-2 (Q9UBS0 whole entry): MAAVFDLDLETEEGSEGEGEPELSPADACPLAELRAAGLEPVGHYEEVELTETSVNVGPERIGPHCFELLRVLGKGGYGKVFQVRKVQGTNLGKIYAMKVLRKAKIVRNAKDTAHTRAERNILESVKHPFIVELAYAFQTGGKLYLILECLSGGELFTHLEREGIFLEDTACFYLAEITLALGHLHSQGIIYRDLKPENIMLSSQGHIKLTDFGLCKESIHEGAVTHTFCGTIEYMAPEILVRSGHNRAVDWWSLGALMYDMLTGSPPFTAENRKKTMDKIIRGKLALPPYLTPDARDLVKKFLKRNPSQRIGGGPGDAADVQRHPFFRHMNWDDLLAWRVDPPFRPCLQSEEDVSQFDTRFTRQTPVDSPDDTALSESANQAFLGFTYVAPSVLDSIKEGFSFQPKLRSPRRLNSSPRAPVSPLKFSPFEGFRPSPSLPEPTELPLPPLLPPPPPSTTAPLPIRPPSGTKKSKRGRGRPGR

As usually defined, the IC50 is the concentration that gives 50% inhibition. In general, inhibition refers to the relative decrease from the control value, in per cent. For `CCOc1cc(N2CCC(O)CC2)ccc1Nc1ncc2c(n1)N(C)c1ccccc1C(=O)N2C`, the IC50 in [1], in [2], in [3], in series [6], in series [8] and in series [9] was over 50 µM each time. For the same compound, the IC50 in series [12], in [13], in series [16] and in [17] was over 50 µM each time. Further, testing at 2 µM in series [4] gave an inhibition of 12.7%. Further, the inhibition in series [5] was 9.8%; in series [7] it was 17.5%; in series [10], 2%; in [14], 13.9%; in series [15], 22.3%; in [18] it was 3%. In addition, the Activity in [11] was 402 U/L.
